From PubChem BioAssay
Shown are actives, neighbours in structure and some others; about 1.9% of the full set was active somewhere.
M4 antag: CHRM4 antagonism in calcium assay; CHO-hM4 cells, ACh EC80, Fluo-8 calcium fluorescence; AID 624125; 360,000 tested, 0.73% active; inhibition, % at 3 µM;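 active = inhibition above its plate's cutoff, the mean inhibition of sample wells plus 3 SD, cut at about 27% in these data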;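 also: 0% = acetylcholine EC80 with DMSO and 100% = DMSO without agonist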
Target sequence (P08173 whole entry, looked up): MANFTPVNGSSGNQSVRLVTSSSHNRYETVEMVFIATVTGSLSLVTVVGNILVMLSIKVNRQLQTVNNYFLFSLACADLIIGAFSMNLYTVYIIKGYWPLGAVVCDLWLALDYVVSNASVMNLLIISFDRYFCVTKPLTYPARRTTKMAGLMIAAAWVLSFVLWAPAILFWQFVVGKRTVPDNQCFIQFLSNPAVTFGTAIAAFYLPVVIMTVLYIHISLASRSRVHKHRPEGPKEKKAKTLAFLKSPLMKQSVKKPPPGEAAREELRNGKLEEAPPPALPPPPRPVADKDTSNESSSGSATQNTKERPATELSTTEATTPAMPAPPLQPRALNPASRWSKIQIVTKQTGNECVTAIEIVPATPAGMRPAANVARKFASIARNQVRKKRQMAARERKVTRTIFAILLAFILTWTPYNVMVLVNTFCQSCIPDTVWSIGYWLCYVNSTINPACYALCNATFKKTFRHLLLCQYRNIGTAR
M5 PAM: positive allosteric modulators of human muscarinic M5 receptor; CHO-K1 hM5, Fluo-8 calcium, ACh EC20 PAM; 0% = ACh EC20, 100% = ACh EC100; activation, % at 3 µM; 360,000 tested, 0.3% active; AID 624038;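 active = activation above the run cutoff, the mean activation of all test compounds plus 3 SD, cut at about 18% in these data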
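Test system: CHO-K1 hM5 cells / Doses: single-point, 3 µM nominal / Times: Post-acetylcholine fluorescence recording 140 s / Technique: Fluo-8 calcium fluorescence / Measure: Max/basal fluorescence ratio as % of EC20–EC100 ACh window / Benchmarks: low control EC20 acetylcholine (0%), high control EC100 acetylcholine (100%) / Replicates: one well per compound, no replicates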
M5 antag: CHRM5 antagonism in calcium assay; P08912; CHO-hM5 cells, Fluo-8 calcium fluorescence, ACh EC80; inhibition, % at 3 µM; 360,000 tested, 0.59% active;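 active = inhibition above a per-plate cutoff, the mean of that plate's test compounds plus 3 SD, cut at about 27% in these data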;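 also: 0% = acetylcholine EC80 with DMSO and 100% = DMSO without agonist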
CHRM5 agonist: agonists of human muscarinic M5 receptor (CHRM5) | P08912 | CHO-K1 hM5 cells, Fluo-8 calcium fluorescence; 0% DMSO wells, 100% maximal acetylcholine response | activation, % at 3 µM | 360,000 tested, 0.19% active | AID 624037;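 active = activation above the run's mean over test compounds plus 3 SD, cut at about 23% in these data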;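 also: signal is peak over basal fluorescence ratio across the kinetic read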
M4 ag: CHRM4 agonism in calcium assay. P08173. 360,000 tested, 0.14% active. activation, % at 3 µM. CHO-K1 hM4/Gqi5, Fluo-8 calcium fluorescence; vehicle 0%, full acetylcholine response 100%;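 active = activation above the run mean over all test wells plus 3 SD, cut at about 32% in these data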;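 also: peak over basal fluorescence ratio per well then scaled between controls; 0% = DMSO wells and 100% = acetylcholine at EC100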
M4 PAM: potentiates acetylcholine response at human M4 receptor | P08173 | CHO-K1 hM4/Gqi5, Fluo-8 calcium fluorescence, ACh EC20; 0% = ACh EC20, 100% = maximal ACh | activation, % at 3 µM | 360,000 tested, 0.4% active;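 active = activation above its plate's cutoff, the mean activation of sample wells plus 3 SD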
Starred values were filed as active, the others as inactive.

How did CCC1CCCCN1C(=O)CCNS(=O)(=O)c1ccc2c(c1)oc(=O)n2C (stereo unspecified) do in these assays?
M4 antag: -1.4; M5 PAM: -0.4; M5 antag: -3.7; CHRM5 agonist: -4.2; M4 ag: 1.2; M4 PAM: 5.8

How did CCn1c(=O)c(C(=O)CN(C)CC(=O)Nc2ccccc2Br)c(N)n(Cc2ccccc2)c1=O do in these assays?
M4 antag: 0.3; M5 PAM: -0.2; M5 antag: 2.1; CHRM5 agonist: -3.6; M4 ag: 1.8; M4 PAM: -2.3

What do the screens show for `NS(=O)(=O)c1cccc(NC(=O)COC(=O)/C=C/c2nc3ccccc3s2)c1`?
M4 antag: -11.0; M5 PAM: 0.0; M5 antag: 14.5; CHRM5 agonist: 2.7; M4 ag: 2.0; M4 PAM: 5.4

How did CN(C)Cc1cc(C(F)(F)F)ccc1C(O)(c1ccccc1)c1ccccc1 do in these assays?
M4 antag: 57.3*; M5 PAM: -37.6; M5 antag: 75.4*; CHRM5 agonist: -10.4; M4 ag: 2.8; M4 PAM: -11.4

What do the screens show for `CCOc1ccc(N(CC(=O)Nc2ccc(C)cc2)S(=O)(=O)c2c(C)[nH]c(=O)[nH]c2=O)cc1`?
M4 antag: -1.4; M5 PAM: -3.2; M5 antag: 11.1; CHRM5 agonist: 1.8; M4 ag: 0.3; M4 PAM: -4.7

What do the screens show for `Cc1ccc(NC(=S)N(CCCN2CCOCC2)Cc2cccs2)c(C)c1`?
M4 antag: -9.5; M5 PAM: 4.2; M5 antag: 3.6; CHRM5 agonist: -4.4; M4 ag: 1.4; M4 PAM: 0.0

Results for NS(=O)(=O)c1ccc(Nc2nc(-c3cccc([N+](=O)[O-])c3)cs2)cc1 ?
M4 antag: -0.4; M5 PAM: -13.1; M5 antag: 7.9; CHRM5 agonist: 10.3; M4 ag: 5.8; M4 PAM: -15.9

How did O=C(O)CSc1nc2ccccc2c(=O)[nH]1 do in these assays?
M4 antag: -10.4; M5 PAM: 24.1*; M5 antag: 1.5; CHRM5 agonist: 1.0; M4 ag: 0.4; M4 PAM: 3.9

Results for COc1ccc(C(=O)Nc2cc(Cl)ccc2C(=O)O)cc1 ?
M4 antag: -0.5; M5 PAM: 19.8*; M5 antag: 1.6; CHRM5 agonist: 4.1; M4 ag: 0.3; M4 PAM: 8.7

How did CCOC(=O)N1CCC(NC(=S)Nc2ccc3nc(N4CCN(CC)CC4)cc(C)c3c2)CC1 do in these assays?
M4 antag: 36.8*; M5 PAM: 1.1; M5 antag: 3.5; CHRM5 agonist: -0.3; M4 ag: -2.1; M4 PAM: -30.9

How did CC12CCC(=O)C=C1CCC1C2C(O)CC2(C)C(c3csc(N)n3)CCC12 (stereo unspecified) do in these assays?
M4 antag: 4.7; M5 PAM: -11.7; M5 antag: 13.2; CHRM5 agonist: -1.2; M4 ag: 11.8; M4 PAM: -9.0

Results for N=c1sc2ccccc2n1-c1ccccc1 ?
M4 antag: 22.2; M5 PAM: -12.8; M5 antag: 27.2*; CHRM5 agonist: -0.4; M4 ag: 13.9; M4 PAM: -22.8

How did CCOC(=O)c1c(C)[nH]c(C)c1C(=O)CSc1ncccn1 do in these assays?
M4 antag: -13.4; M5 PAM: 24.9*; M5 antag: -0.7; CHRM5 agonist: -0.1; M4 ag: 1.5; M4 PAM: 5.6

Results for OC[C@@H]1CN(Cc2ccc(-c3ccccc3)cc2)C[C@H](n2cnc3c(Nc4ccccc4)ncnc32)O1 ?
M4 antag: 37.2*; M5 PAM: -14.5; M5 antag: 22.0; CHRM5 agonist: 3.3; M4 ag: 21.0; M4 PAM: -10.5

Results for CC(C)(CC1(C)NC(=O)NC1=O)OCc1ccccc1 (stereo unspecified) ?
M4 antag: -0.5; M5 PAM: 1.8; M5 antag: 12.6; CHRM5 agonist: 1.4; M4 ag: 0.2; M4 PAM: 1.7
